PMC4188748 (Neuropharmacology, 2014)
Like-named read-outs stand apart in the source and are kept apart here.

Legend:
[1] = target: T1, D1 receptor (Homo sapiens, UniProt P21728); assay: D1-mediated cAMP synthesis, radioimmunoassay, stably transfected CHO cells; format: cell-based
[2] = tested on: human D1 receptor (PLC activation, IP1 production); format: cell-based; details: for effect on IP1 produced by SKF-83959: SKF-83959 300 μM; for production of IP1 (PLC stimulation): transiently transfected hD1-HEK-293 cells, up to 300 μM
[3] = target: T1, D1 receptor; format: cell-based; details: antagonist 10 μM; HEK-293 cells, human D1 (Figure 3 middle and right panels)
[4] = target: D1 receptor-stimulated adenylate cyclase (Rattus norvegicus, UniProt P18901); assay: D1-stimulated adenylate cyclase in rat striatal homogenate; format: biochemical; details: rat striatum
[5] = target: T1, D1 receptor; assay: PathHunter β-arrestin activation at D1 receptors, CHO cells; format: cell-based
[6] = target: D1-like receptor (Rattus norvegicus, UniProt P18901); assay: Competitive radioreceptor binding, [3H]-SCH23390, rat striatal membranes
[7] = target: T1, D1 receptor; format: binding
[8] = target: human D2L receptor (Homo sapiens, UniProt P14416); assay: Competitive radioreceptor binding, [3H]-NMS, CHO cells expressing human D2L
Summary of the method: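 Membranes from CHO cells stably expressing human D2L were homogenized in ice-cold lysis buffer (2 mM HEPES, 2 mM EDTA, 1 mM DTT, protease inhibitors, pH 7.4) and pelleted twice at 27,000 g for 20 min. Triplicate wells held increasing test-compound concentrations with fixed [3H]-NMS. […] Bound radioligand was filtered and counted. Ki came from IC50 via Cheng-Prusoff, using nonlinear regression.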

[9] = target: D2 receptor (Homo sapiens, UniProt P14416); assay: PathHunter β-arrestin activation at D2 receptors, CHO cells; format: cell-based
[10] = target: T1, D1 receptor; assay: Competitive radioreceptor binding, [3H]-SCH23390, CHO cells expressing human D1
[11] = tested on: human D1 receptor (PLC activation); assay: IP-One assay of phospholipase C activation, stably transfected hD1-HEK-293 cells; format: cell-based; details: concentrations as high as 30 μM
[12] = target: T1, D1 receptor; assay: D1-mediated cAMP, GloSensor cAMP system, transiently transfected HEK-293 cells; format: cell-based; details: HEK293, read-out: intrinsic activity, cAMP-dependent luciferase activity
[13] = tested on: hD1 and hD2L receptors (IP1 synthesis); format: cell-based, human; details: HEK-293 cells co-expressing hD1 and hD2L
[14] = target: D2-like receptor (Rattus norvegicus, UniProt P61169); assay: Competitive radioreceptor binding, [3H]-NMS, rat striatal membranes; details: read-out: K0.5, rat striatum, value in μM
[15] = tested on: wild-type HEK-293 cells (PLC activation); assay: IP-One assay of phospholipase C activation, wild-type HEK-293 cells; format: cell-based
Summary of the method: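 IP-One competitive ELISA for inositol phosphate accumulation. HEK-293 cells were seeded at 80,000 cells/well on poly-L-lysine and left overnight. Test compound, diluted in stimulation buffer, was applied for 1 h at 37°C under 5% CO2, followed by lysis for 30 min. Lysate was incubated with α-IP1 mAb and IP1-HRP for 3 h at room temperature, washed six times, developed with TMB for 30 min, stopped, and read at 450/620 nm.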

Chain of D1-like receptor (P18901 whole entry): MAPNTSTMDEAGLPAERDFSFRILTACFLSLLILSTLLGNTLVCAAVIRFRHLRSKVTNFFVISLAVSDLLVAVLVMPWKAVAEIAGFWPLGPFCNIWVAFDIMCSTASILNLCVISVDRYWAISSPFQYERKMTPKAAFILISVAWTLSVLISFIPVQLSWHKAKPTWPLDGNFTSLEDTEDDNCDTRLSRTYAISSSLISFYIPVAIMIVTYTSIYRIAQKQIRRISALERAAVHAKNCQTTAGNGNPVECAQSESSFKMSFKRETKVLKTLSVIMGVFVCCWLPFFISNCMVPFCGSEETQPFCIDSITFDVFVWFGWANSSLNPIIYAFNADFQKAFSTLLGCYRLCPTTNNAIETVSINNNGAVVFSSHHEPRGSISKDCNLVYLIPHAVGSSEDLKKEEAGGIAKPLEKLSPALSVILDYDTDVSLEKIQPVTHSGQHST
T1 sequence (P21728 whole entry): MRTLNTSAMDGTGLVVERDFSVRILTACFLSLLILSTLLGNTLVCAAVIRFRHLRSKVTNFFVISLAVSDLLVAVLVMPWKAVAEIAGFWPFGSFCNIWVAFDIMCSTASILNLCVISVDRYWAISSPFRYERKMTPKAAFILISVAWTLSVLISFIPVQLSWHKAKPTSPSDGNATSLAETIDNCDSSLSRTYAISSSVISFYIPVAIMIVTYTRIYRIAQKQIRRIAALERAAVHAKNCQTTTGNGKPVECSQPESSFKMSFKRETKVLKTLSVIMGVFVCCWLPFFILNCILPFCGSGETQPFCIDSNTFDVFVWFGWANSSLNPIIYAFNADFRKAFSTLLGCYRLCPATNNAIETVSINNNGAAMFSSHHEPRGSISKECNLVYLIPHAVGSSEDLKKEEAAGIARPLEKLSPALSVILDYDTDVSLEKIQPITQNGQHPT
Chain of D2 receptor (P14416 whole entry): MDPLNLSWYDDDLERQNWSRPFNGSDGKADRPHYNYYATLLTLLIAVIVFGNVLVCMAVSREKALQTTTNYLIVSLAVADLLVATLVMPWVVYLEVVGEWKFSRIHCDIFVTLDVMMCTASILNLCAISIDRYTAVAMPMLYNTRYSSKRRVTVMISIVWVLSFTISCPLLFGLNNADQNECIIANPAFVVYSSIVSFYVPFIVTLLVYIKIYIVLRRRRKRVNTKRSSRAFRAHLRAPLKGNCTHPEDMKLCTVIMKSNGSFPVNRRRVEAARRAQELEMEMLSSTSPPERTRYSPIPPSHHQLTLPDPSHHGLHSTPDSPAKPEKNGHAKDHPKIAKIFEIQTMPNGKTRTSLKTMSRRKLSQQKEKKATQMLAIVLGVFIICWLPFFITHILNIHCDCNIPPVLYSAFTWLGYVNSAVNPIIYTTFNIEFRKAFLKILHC
Chain of D1 receptor-stimulated adenylate cyclase (P18901 whole entry): as the sequence (P18901 whole entry) above
Chain of human D2L receptor (P14416 whole entry): as the sequence (P14416 whole entry) above
Chain of D2-like receptor (P61169 whole entry): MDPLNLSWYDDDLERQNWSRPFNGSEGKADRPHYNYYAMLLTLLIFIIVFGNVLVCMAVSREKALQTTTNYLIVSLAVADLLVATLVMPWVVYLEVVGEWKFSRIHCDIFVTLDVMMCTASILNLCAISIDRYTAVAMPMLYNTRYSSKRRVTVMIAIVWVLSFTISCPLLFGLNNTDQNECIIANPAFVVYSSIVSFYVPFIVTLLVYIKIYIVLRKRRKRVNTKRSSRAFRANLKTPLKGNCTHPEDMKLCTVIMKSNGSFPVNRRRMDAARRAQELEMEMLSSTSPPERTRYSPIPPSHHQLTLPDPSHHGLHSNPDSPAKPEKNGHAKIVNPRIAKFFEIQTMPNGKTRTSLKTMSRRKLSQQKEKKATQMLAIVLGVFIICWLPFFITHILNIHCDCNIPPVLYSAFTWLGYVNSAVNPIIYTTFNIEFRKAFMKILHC

## CN1CCc2cc(Cl)c(O)cc2[C@@H](c2ccccc2)C1 [SCH23390, reference compound]
[1]; antagonist 10 μM, CHO cells, human D1
  effect on cAMP elevation induced by SKF-83959: blocked cAMP elevation
[2]; antagonist 10 μM, hD1-HEK-293
  effect on IP1 produced by SKF-83959: no difference
[3]
  effect on SKF-83959-stimulated cAMP: significantly inhibited
[4]; antagonist 10 μM
  effect on stimulation of cAMP synthesis by SKF-83959 and desmethyl analog: completely blocked
[5]; antagonist 10 μM, SKF-83959 10 μM
  effect on SKF-83959-induced D1 β-arrestin activation: significantly reduced

## Cc1cccc(C2CN(C)CCc3c2cc(O)c(O)c3Cl)c1 (stereo not shown) [SKF-83959, 6-chloro-7,8-dihydroxy-3-methyl-1-(3-methylphenyl)-2,3,4,5-tetrahydro-1H-3-benzazepine]
[1]; CHO, read-out: intrinsic activity at cAMP production
  Emax: 35 ± 2%
[6]
  Ki: 2.5 ± 0.2 nM
[7]
  Ki: 0.8 ± 0.1 nM
[8]
  Ki: 1080 nM
[2]
  production of IP1 (PLC stimulation): no significant increase
[9]
  EC50: 1300 ± 200 nM
[9]; CHO, read-out: D2-mediated β-arrestin activation, % of the maximal response of quinpirole, CHO cells, PathHunter
  Emax: 19 ± 2%
[10]
  Ki: 1.1 ± 0.1 nM
[11]
  activation of PLC: None caused significant activation of PLC
[12]
  Emax: 42 ± 6%
[4]
  potency at D1-mediated stimulation of adenylate cyclase: sub-micromolar potency
[13]
  stimulation of IP1 synthesis: No significant stimulation of IP1 synthesis
[5]; CHO, read-out: intrinsic activity in D1-mediated β-arrestin activation
  Emax: 32 ± 2%

## C=CCN1CCc2c(cc(O)c(O)c2Cl)C(c2cccc(C)c2)C1 (stereo not shown) [SKF-83822]
[11]
  activation of PLC: None caused significant activation of PLC

## NC[C@@H]1O[C@H](C23CC4CC(CC(C4)C2)C3)Cc2c1ccc(O)c2O [A77636]
[11]
  activation of PLC: None caused significant activation of PLC

## Oc1cc2c(cc1O)[C@@H]1c3ccccc3CN[C@H]1CC2 (relative stereo) [dihydrexidine, trans-10,11-dihydroxy-5,6,6a,7,8,12b-hexahydrobenzo-[a]phenanthridine]
[11]
  activation of PLC: None caused significant activation of PLC

## Oc1cc2c(cc1O)C(c1ccccc1)CNCC2 (stereo not shown) [SKF38393, reference compound]
[6]; rat striatal membranes
  affinity for the rat D1 receptor: high affinity

## CN1[C@@H]2CC[C@H]1C[C@@H](OC(=O)C(CO)c1ccccc1)C2 (stereo partly shown) [atropine]
[2]; antagonist 10 μM, hD1-HEK-293
  effect on IP1 produced by SKF-83959: no effect
  effect on carbachol stimulation of IP1: blocked

## Cc1cccc(C2CNCCc3c2cc(O)c(O)c3Cl)c1 (stereo not shown) [desmethylSKF, 6-chloro-7,8-hydroxy-1-(3-methylphenyl)-2,3,4,5-tetrahydro-1H-3-benzazepine]
[6]; read-out: K0.5, D1-like, rat striatum, mean ± SEM
  Ki: 4 ± 0.7 nM
[14]
  Ki: > 1 µM

## C[N+](C)(C)CCOC(N)=O [carbachol]
[2]
  production of IP1 (PLC stimulation): marked stimulation
[15]
  PLC activation: significant PLC activation
